# Variants at the floor of the assay were thinned out.
# B1: tRNA (parent)
# chain: GUUCCGUUGGCGUAAUGGUAACGCGUCUCCCUCCUAAGGAGAAGACUGCGGGUUCGAGUCCCGUACGGAACG
# Variants of: B1
# Test: yeast fitness relative to wild type (ratio to wild type); higher = fitter; tRNA-Arg(CCU), competitive growth, 37 C, YPD
# In short: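 Genotype frequency changes were the basis for Darwinian fitness relative to wild type. The frequencies came from 100-nucleotide paired-end sequencing of gene amplicons from the start population and each end population of pooled yeast strains with tRNA-Arg(CCU) gene variants at the native locus. Competition ran in YPD at 37°C for 24 hours in six replicates, genotypes needed ≥ 100 starting reads, and estimates < 0.5 were set to 0.5.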
row,Variant,yeast fitness
1,GUUCUGUUGGCGUAAUGGUAACGCGUGUCCCUCCUAAUGAGAAGACUGCGGGUUCGAGUCCCGUACGGAACG [C5U C27G G38U],≤ 0.5
2,GUUCGGUUGGCGUAAUGGUAACGCGUUUCCCUCCUAAGGAGAAGACUGCGGGUCCGAGUCCCGUACGGAACG [C5G C27U U54C],0.747
3,GUUCCGUUGGCGUAAUGGUAACGCGUCUCCCUUCUAAGAAGAAGACUGCGGGUUCGAGUCCCGUACGGCACG [C33U G39A A69C],≤ 0.5
4,GUUCCGUUGGCGUAAUGGUAACGGGUCUCUCUCCUAAGGAGAUGACUGCGGGUUCGAGUGCCGUCCGGAACG [C24G C30U A43U C60G A65C],≤ 0.5
5,GUUCCCUUGGCGUAAUCGUAACGCGUCUCCCGCCUAAGGCGAAGACUGCGGGUUCGAGUCCCGUACAGAACG [G6C G17C U32G A40C G67A],0.603
6,GUUCCGUUGGCGUAAUGGUCACGCGUCUCCCUCCUAUGGAGAAGACUGCGGGUUCGAGGCCCGUAAGGAACG [A20C A37U U59G C66A],0.656
7,GUUCCGUUGGCGUAAUGGUAACGCGUCUCCCGCCUUAGGAGAAGGCUGCGGGUUCGAGUCCCGUACGGAACG [U32G A36U A45G],≤ 0.5
8,GUUCCGUUGGCGUGAUGGUAACGCGUCUCCCUCCUAAGGAAAAGACAGCGGGUUCGAGUCCCGUACGGAACG [A14G G41A U47A],0.591
9,GUUCCGUGGGCGUAAUGGUAACGCCUCUCCCUCCUGAGGAGAAGACUACGGGUUCGAGUACCGUACGGAACG [U8G G25C A36G G48A C60A],≤ 0.5
10,GUUCCGUUAGCGUGAUGGUAACGCGUCUCCCUCCUAAGGAGAAGACUGCGGGUUCGAGUCCCGUACGGAACG [G9A A14G],0.908
11,GUUCGGUUGGCGUAAUGGUAACGCGUCUCCCUCCUAAGGAGAAGACUGCGGGUUUGAGUCCCGUCCGGAUCG [C5G C55U A65C A70U],≤ 0.5
12,GUUCCGUUGGCGUAAUGGUAACGCGUCUCCCUCCUAAGGAGAAGACUGCGGGUUCGAGUCGCGUACGUAACG [C61G G68U],0.558
13,GUUCCGUUGGCGUAAUGCUAACGCGUUUCCCUCCUAAGGAGAAGACUGCGGGUUCGAGUCCCGUACGGCACG [G18C C27U A69C],0.502
14,GUUCGGUUGGCGUAAUGGUAACGCGACUCCCUCCUCAGGAGGAGACUGCGGGUUCGAGUCCCGUACGGAACG [C5G U26A A36C A42G],≤ 0.5
15,GUUCCGUUGGCGUAAUGGUAUCGCGUCUCCCUCCUAAGGAGAAGACUGCGGGUUCGAGACCCGUACGGAUCG [A21U U59A A70U],0.532
16,GUUCGGUAGGCGUAAUGGUAACGCGUCUCCCUCCUAAGGAGAAGACUGCGGGUUCGAGUCCAGUACGGUACG [C5G U8A C62A A69U],≤ 0.5
17,GUUCCGUUGGCGUAAAGGUAACGCGCCUCCCUCCUAAGGAGAAGACUGCGGGUUCGAGUCCCGUACGGAUCG [U16A U26C A70U],0.558
18,GUUCCGUUGGCGUAAUGGUAACGCGUCCCCCUCCUAAGGAGAAGACUGCGGGUUCGAGCCCCGUACAGAACG [U28C U59C G67A],0.532
19,GUUCCGUUGGCGUGAUGGUAACGCGUCUCCCUCUUAAGGAGAAGACUGCGGGUUCGAGUCCCGUAUGGAUCG [A14G C34U C66U A70U],≤ 0.5

row,Variant,yeast fitness
1,GUUUCGUUGGCGUAAUGGUAACGCGUCUCUCUCCUAAGGAGAAGACUGCGGGGUCCAGUCCGGUACGGAACG [C4U C30U U53G G56C C62G],≤ 0.5
2,GUUCCGUUGGCGUAAUGGUAACGCGUCUUCCUCCUAAGGAGAAGACUGCGGGUUCGAGUCCUGUACGGAACG [C29U C62U],0.763
3,GUUCCGUUGGCGUACUGGUAACGCGUCUCCCUCCUAAGGAGAAGACUGCGGGUUCGAGUCCCGUCCGGAACG [A15C A65C],0.713
4,GUUCCCUUGGCGUAAUGGUAACGGGUCUCCCUCCUAAGGAGAAGACUGCGGGUUCGUGUCCCGUACGGAACG [G6C C24G A57U],≤ 0.5
5,GUUCCGUUGGCGUAAUUGUAACGCAUCUCCCUCCUAAGGAGAAGACUGCAGGUUCGAGUCCCCUACGGAACG [G17U G25A G50A G63C],≤ 0.5
6,GUUCUGUUGACGUAAUGGUCACGCGUCUCCCUCCUAAGGAAAAGAGUACGGGUCUGAGUCCCGUACGGACCG [C5U G10A A20C G41A C46G G48A U54C C55U A70C],0.647
7,GUUCCGUUGGCGUAAUGGUAACGCGUCUCCCUCUUAAGGAGAAGAAUGCCGGUUCGAGUCCCGUACGGAACG [C34U C46A G50C],≤ 0.5
8,GUACCGUUGGGGUAAUGGUAAAGCGUCUCCCUGCUAAGGAGAAGACUGCGGGUUCGAGUCCCGUACGGAACG [U3A C11G C22A C33G],≤ 0.5
9,GUUCCGAUGGCGUAAUGGUAACGCGUCUCCCUCCUAAGGAGCAGACAGCGGGUUCGAGUCCCCUACGGCACG [U7A A42C U47A G63C A69C],≤ 0.5
10,GUUCCGUUGACGUAAUGGUAACGCGUCUCCCUCCUAGGGAGAAGACUGCGGGUUCGAGUCCCGUACGGAACG [G10A A37G],0.551
11,GUGCCGUUGGCGUAAUGGUAACGCGUCUACCUCCUAAGGAGAAGAUUGCGGGUUCGAGUCGCGUACGGAACG [U3G C29A C46U C61G],≤ 0.5
12,GUUCCGUUGGCGUAAUGGUAACGUGUCUCCCUCCUAAGGAGAAGACCGCGGGUUCGAGUCCCGUACGGAACG [C24U U47C],0.997
13,GUUCCGUUGGCGUAAUGGUGACGCGUCUCCCUCCUAAGGAGAAGACUGCCGGUUCGAGUCUCGUACGGAACG [A20G G50C C61U],≤ 0.5
14,GUUCCGUUGGCGUAAUGGUAAGGCGUCUACCUCCUAAGGAGAAGACUGCGGGAUCGAGUCCCGUACGGAACG [C22G C29A U53A],≤ 0.5
15,GUUCCGUUGGAGUAAUGGUGACGCGUCUCCCUCCUAAGGAGAAGACUGCGGGUUCGAGUCCAGUACGGAACG [C11A A20G C62A],0.605
16,GUUCAGUUGGCGUAAUGGUAACGCGUCUCCCUCCUAUGGAGAAGACUGCGGGUUCGGGUCCCCUACGGAACG [C5A A37U A57G G63C],0.733
17,GUUCCCUCGGCGUAAUGGUAACGCGUCUCCCUCCUAAGGAGAAGACUGCGGGUUCGAGUCCCGUACGGAACG [G6C U8C],0.662
18,GUUCCGUUGGCGUAAUGGUAGCGCGUCUCCCUCCUAAGGCGUAGAUUGUGAGUUCGAGUCCCGUACGGCACG [A21G A40C A42U C46U C49U G51A A69C],0.596

# From the RNAGym collection of RNA variant scans (doi:10.1126/science.aae0568)
